Compound activity as filed in PubChem.
Only some compounds are listed: those with a hit (about 1.7% of all), similar ones and a draw of the others.
F508del corr = CFTR F508del correction in bronchial cells | CFBE cells, YFP halide quenching; stimulated with forskolin plus potentiator P3; % fluorescence drop versus neutral controls | activity (quench increase), % at 7.58 µM | hit rate 0.36% among 350,000 | AID 720511;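 active = mean added fluorescence quench of at least 8% versus neutral control, with both replicates also reaching 8%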;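 also: cells transiently co-express mutant CFTR-F508del with the halide-sensitive YFP; corrector assay measuring rescue of mutant channel to the surface after 24 h compound exposure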
CaV13 FRET inh = Primary screen for inhibitors of IQ motif and Ca2+-dependent inactivation inhibitor domain binding in CACNA1D, Förster resonance energy transfer in living cells, … | HEK cells, CFP/YFP FRET ICDI-IQ, plate reader, 10 min; percent FRET-ratio fall versus neutral wells | inhibition, % at 12.3 µM | hit rate 0.098% among 340,000 | AID 743397;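 active = mean replicate inhibition of at least 30% and at least 1% of replicates passing that level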;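 also: 0% = median of the neutral control wells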
Cneo AK release = causes C. neoformans cell lysis; adenylate kinase release luminescence, 4 h; normalised: neutral wells 0, clomiphene wells 100; lysis activity, % at 15 µM; hit rate 0.2% among 360,000; AID 651654;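 active = mean lysis activity across replicates of at least 80%, whatever share of replicates individually reach that level; inactive = mean lysis activity below 80%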
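Test system: log-phase Cryptococcus neoformans yeast cells; Quantity: yeast cell density of 5 × 10^6 cells/mL; Buffer or medium: YPD; Doses: single compound concentration per well; Timing: 4 h at 37 °C static, read 1 h later; Measured by: AK luminescence; Read-out basis: lysis from increased AK signal; Control set: Clomiphene as positive control.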
Ecoli rRNA inh = inhibitors of bacterial rRNA selective over humanized ribosomes | E. coli WT GFP vs humanized-ribosome RFP mutants, fluorescence, 24 h; stronger effect = lower value; DMSO median 0, no signal -100 | GFP signal change (wild-type ribosome), % (no concentration beside the values) | hit rate 1.6% among 350,000 | AID 720706;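 active = significant combined selectivity score with lowered wild-type GFP, culture density cut under 30%, mutant RFP and density less affected; inactive = any of these conditions unmet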
Starred values were filed as active, the others as inactive; . = no result given.

SMILES | F508del corr | CaV13 FRET inh | Cneo AK release | Ecoli rRNA inh
O=C(c1cnccn1)N1CC(=O)N2[C@@H](CO)[C@@H](c3ccc(C#CCC4CCCC4)cc3)[C@@H]2C1 | -2 | . | . | -4
COc1ccc(CN(C)C[C@@H]2Oc3ccc(NC(=O)NC4CCCCC4)cc3CC(=O)N([C@H](C)CO)C[C@H]2C)cc1 | 1 | . | 2 | -4
CC(C)CC#Cc1cnc2c(c1)C(=O)N([C@H](C)CO)C[C@H](C)[C@H](CN(C)C(=O)Cc1ccncc1)O2 | . | . | 6 | -2
COc1ccc([C@@H]2CC=C(C(=O)O)[C@H](c3ccc(F)cc3)N2S(=O)(=O)c2ccc(Cl)cc2)cc1 | 2 | -11 | -2 | -18*
COc1ccc(CN2CN(S(=O)(=O)c3ccccc3)c3nc4ccccc4nc32)cc1 | 0 | -3 | . | -25*
O=C(Nc1ccccc1N1CCN(C(=O)c2ccccc2)CC1)c1ccc([N+](=O)[O-])o1 | 0 | -6 | 2 | -25*
COc1ccc2c3c(n(C)c2c1)[C@H](CO)NCC31CCN(Cc2ccc(F)cc2)CC1 | . | . | . | -1
COc1ccc(NS(=O)(=O)c2cc(NC(=O)c3cnccn3)ccc2OC)cc1Br | 0 | -3 | 1 | -31*
NC(=S)c1cc2ccc(O)cc2oc1=O | . | 13 | . | .
C[C@H](CO)N1C[C@H](C)[C@H](CN(C)S(=O)(=O)c2ccc(Cl)cc2)OCc2ccccc2-c2c(n(C)c3ccccc23)C1=O | -3 | -7 | 0 | 3
COc1ccc(NS(=O)(=O)c2cc(NC(=O)Cc3c(F)cccc3Cl)ccc2OC)cc1 | 19* | -6 | -1 | 4
COc1ccc(NC(=O)N(C)C[C@@H]2Oc3ccc(NS(C)(=O)=O)cc3CC(=O)N([C@@H](C)CO)C[C@@H]2C)cc1 | 0 | . | 3 | 4
O=C(Cc1ccc(NC(=O)C2CCCN(C(=O)CCc3ccccc3)C2)cc1)Nc1cccc(C(=O)N2CCCCC2)c1 (stereo not drawn) | 2 | -7 | -1 | -5
CCN(Cc1ccccc1)c1ccc(/C=N/N=C(N)N)cc1 | 9.9* | -2 | 4 | -58
O=C(COc1ccc(S(=O)(=O)N2CCOCC2)cc1)Nc1ccc(Br)cc1 | 1 | -2 | 0 | -22
COc1ccc(-c2cc(C(=O)NN)[nH]n2)cc1OC | -2 | -7 | . | -22*
COc1ccc(C=CC(=O)c2cc(O)ccc2O)cc1 | -2 | -3 | 8 | -36*
Cc1ccc(-c2ccc3c(c2)O[C@H](CN(C)Cc2ccc(F)cc2)[C@H](C)CN([C@H](C)CO)S3(=O)=O)cc1 | 2 | . | 90* | 2
CCC(=O)N1CC[C@@H]2[C@H](CO)Nc3ccc(-c4ccc(F)cc4)cc3[C@@H]21 | -1 | . | -6 | 5
COc1ccc(S(=O)(=O)N(C)C[C@@H]2Oc3ccc(NC(=O)NC4CCCCC4)cc3CC(=O)N([C@@H](C)CO)C[C@H]2C)cc1 | -1 | . | -4 | -6
CCOC(=O)Cc1csc(NC(=S)NC(=O)c2ccccc2C)n1 | 3 | -6 | 3 | -20*
Cc1[nH]n(-c2ccccc2)c(=O)c1N=Nc1cccc(C(=O)O)c1 | -1 | -1 | -7 | -27*
CC(C)Cc1nc2ccccc2n1CCc1ccccc1 | -3 | -3 | . | .
COc1cccc(Nc2nc(NCCO)nc(N3CCCC3)n2)c1 | -2 | -4 | 2 | -25*
COCC(=O)N1CC2(CN(Cc3ccccc3)C2)c2c(n(C)c3cc(OC)ccc23)[C@@H]1CO | 2 | . | . | -1
C[C@@H]1CN([C@H](C)CO)C(=O)c2cc(N(C)C)ccc2O[C@@H](C)CCCCO[C@@H]1CN(C)C(=O)Cc1ccccc1 | -2 | . | 0 | -1
O=C(C[C@H]1C=C[C@H](NC(=O)Nc2cc(F)ccc2F)[C@@H](CO)O1)NCCCN1CCOCC1 | 4 | . | 121* | 4
Cc1c(Cc2ccccc2)c(=O)oc2cc(OCC(=O)NC(Cc3ccc(Cl)cc3)C(=O)O)ccc12 (stereo not drawn) | -2 | . | 0 | -27*
Cc1noc(C)c1NC(=O)Nc1ccc2c(c1)C(=O)N([C@@H](C)CO)C[C@@H](C)[C@@H](CN(C)C)OCCCC[C@H](C)O2 | 0 | . | -6 | 2
CCC(=O)N(C)C[C@@H]1Oc2ncc(C#CCC(C)C)cc2C(=O)N([C@@H](C)CO)C[C@H]1C | -2 | . | -1 | 2
